Compound activity from PubChem BioAssay.
Many of the other results were omitted from the sample, so hits are more common in it than they were.
HUVEC inhibit: human endothelial cell proliferation inhibition. actives 1.1% (n = 86,000). HUVEC proliferation, CellTiter-Glo luminescence, 72 h; active compounds read low. AID 648. viability, % at 10 µM (by protocol);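 active means viability at or below 30%; inactive means viability above 30%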
bCat KO growth: beta-catenin-lacking colon tumor cell growth suppression | HCT116 beta-catenin knockout viability, CellTiter-Glo, 60 h; active compounds read low | viability, % at 10 µM | actives 1.5% (n = 140,000);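 active means viability at or under a set limit, the compound median less 4 SD, cut at about 6% in these data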
HCT116 PTEN-null: growth suppressors of cells with PTEN tumor suppressor deletion; actives 1.2% (n = 140,000); AID 827; viability, % at 10 µM; HCT116 PTEN-null viability, CellTiter-Glo, 60 h; active compounds read low;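 active means viability at or below a set limit, 4 SD under the median of all tested compounds, cut at about 3.7% in these data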;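 further: PTEN knockout HCT116 line with beta catenin targeted HCT116 as companion control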
H69AR growth 86K: blocks growth of human H69AR lung tumor cells. viability, % at 10 µM. H69AR lung tumor viability, ATP luminescence, 72 h; active compounds read low. actives 6% (n = 85,000). AID 598;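 active means viability at or below 40%; inactive means viability above 40%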;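 further: multidrug resistant small cell line overexpressing MRP-1 efflux transporter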
Lung fibro prol: blocks proliferation of human lung fibroblasts. LL 47 human lung fibroblast viability, ATP luminescence; active compounds read low. viability, % at 10 µM. actives 1.1% (n = 85,000). AID 719;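 active means viability at or below 50% in the single dose screen; inactive means viability above 50%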;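 further: compound exposure lasted 72 h before the ATP readout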
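Material: Human LL 47 lung fibroblast cells | Input: 1,150 cells/well | Buffer or medium: IMEM plus 15% FBS | Compound dosing: 0.1% DMSO in all compound wells | Times: Overnight cell rest, 72 h compound treatment at 37 °C | Signal: CellTiter-Glo luminescence measuring cellular ATP | Measure: % viability versus median cells-only luminescence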
Each line names hits and unclear results; the compound was inactive in the other large screens.

COc1ccc(C(=O)OCCN2CCOCC2)cc1	none
COc1cccc(C(=O)Nc2ccc3nc(N4CCN(c5ncccn5)CC4)cc(C)c3c2)c1OC	bCat KO growth 2.0, HCT116 PTEN-null 1.7 (no result: HUVEC inhibit, H69AR growth 86K, Lung fibro prol)
CSc1nnc2n(-c3ccc(C)cc3)c(=O)c3c4c(sc3n12)COC(C(C)C)C4 (stereo not given)	H69AR growth 86K 36, Lung fibro prol 37
COc1ccc(OC)c(/C=N/N(C)c2ccccc2)c1	none
CCC(C)c1ccc(-c2cc(C(=O)OCC(=O)Nc3cc(C)on3)c3ccccc3n2)cc1 (stereo not given)	H69AR growth 86K 9.5
Cc1ccc2cc3c(NC(=O)c4ccco4)nn(CC(C)C)c3nc2c1	H69AR growth 86K 35
CS/C(=N\S(=O)(=O)c1ccccc1)c1ccccc1	none (no result: HUVEC inhibit, H69AR growth 86K, Lung fibro prol)
COc1cc(C(=O)Nc2cc(-c3nc4cc(C)ccc4o3)ccc2C)cc(OC)c1OC	H69AR growth 86K 30
COc1ccc(-n2c(N)c(C(=O)NCc3ccco3)c3nc4ccccc4nc32)c(OC)c1	H69AR growth 86K 32
O=C(NCc1cccnc1)c1ccc(CS(=O)(=O)c2ccc(Cl)cc2)o1	none
COc1ccc(OCCSc2nnc(C)n2-c2ccccc2)cc1	H69AR growth 86K 32
CCCCN(C)C(=O)C1CCC(=O)N(c2cc(OC)c(OC)c(OC)c2)C1c1ccc(OC)cc1 (stereo not given)	bCat KO growth 0.9, HCT116 PTEN-null 0.7
COc1ccc(N2CCN(S(=O)(=O)c3ccc(C(=O)NCc4ccco4)cc3)CC2)cc1	none
O=C(CCCO)CCCCCCCCC[C@H]1N[C@H](CO)[C@@H](O)[C@@H]1O	none (no result: HUVEC inhibit, H69AR growth 86K, Lung fibro prol)
COc1ccc(CN2C(=O)/C(=C/c3ccncc3)SC2=S)cc1	bCat KO growth 2.5, HCT116 PTEN-null 2.0 (no result: HUVEC inhibit, H69AR growth 86K, Lung fibro prol)
CCn1c(SCC(=O)Nc2ccc3c(c2)c2ccccc2n3CC)nnc1-c1cnccn1	H69AR growth 86K 18
CC(C)(C)c1ccc(CN2C3=NCCCN3c3ccccc32)cc1	bCat KO growth 3.9, HCT116 PTEN-null 2.9, H69AR growth 86K 15
COc1ccccc1CNCC(O)Cn1c2ccccc2c2ccccc21 (stereo not given)	bCat KO growth 1.5, HCT116 PTEN-null 1.4 (no result: HUVEC inhibit, H69AR growth 86K, Lung fibro prol)
O=C(CCC1CCCCC1)Nc1ccccc1O	none
COC(=O)[C@@]1(Cc2ccc(F)cc2)[C@H]2c3cc(C(=O)N4CCCC4)n(CCc4ccccn4)c3C[C@H]2CN1C(=O)c1ccccc1	none (no result: HUVEC inhibit, H69AR growth 86K, Lung fibro prol)
O=C(Nc1ccc2oc(-c3ccccc3F)nc2c1)c1ncn[nH]1	none (no result: HUVEC inhibit, H69AR growth 86K, Lung fibro prol)
O=C(Nc1ccc2oc(-c3cccc(F)c3)nc2c1)c1ccccc1F	HCT116 PTEN-null 2.4
COc1nc(-c2ccccc2)ccc1-c1noc(-c2ccccc2)n1	none
Clc1cccc(-c2cc3nc4c(c(N5CCNCC5)n3n2)CCCC4)c1	HUVEC inhibit 1.1, bCat KO growth 1.5, HCT116 PTEN-null 1.0, H69AR growth 86K 1.9, Lung fibro prol 1.9
COC(=O)c1cc(=O)n(CCc2ccccc2F)c(=Nc2ccc(F)c(Cl)c2)s1	HUVEC inhibit 8.9, H69AR growth 86K 1.5, Lung fibro prol 16
COc1ccc(NC(=O)c2cc(-c3ccc(C)o3)nc3ccccc23)cc1OC	H69AR growth 86K 35
Cc1ccc(-n2ncc(C(=O)NCc3ccc4c(c3)OCO4)c2NC(=O)c2ccco2)cc1C	none
CCS(=O)(=O)N1CCC(C(=O)N2CCc3ccccc3C2)CC1	none
COc1ccc(NC(=S)NN(C)C(=S)Nc2ccc(OC)cc2)cc1	none (no result: HUVEC inhibit, H69AR growth 86K, Lung fibro prol)
NS(=O)(=O)c1ccc(N2N=C(c3ccccc3)CC2c2cccc(F)c2)cc1 (stereo not given)	none (no result: HUVEC inhibit, H69AR growth 86K, Lung fibro prol)
Cc1c(C(=O)NCc2cccnc2)oc2ccc(S(=O)(=O)N3CCCC(C)C3)cc12 (stereo not given)	none
CC(C)(C)c1ccc(C(O)CCCN2CCC(C(O)(c3ccccc3)c3ccccc3)CC2)cc1 (stereo not given)	HUVEC inhibit 2.4, bCat KO growth 0.7, HCT116 PTEN-null 0.8, H69AR growth 86K 0.8, Lung fibro prol 2.6
CS(=O)(=O)NCCOc1ccc(S(=O)(=O)N2CCCc3ccccc32)cc1	none
N#Cc1ccc2ccn(CC(=O)NC3CCCCC3)c2c1	none
Cc1ccc(NC(=O)c2cc(NC(=O)c3ccco3)ccc2N2CCOCC2)cc1	none
C=CCOc1c(Br)cc(/C=N/O)cc1OCC	none (no result: HUVEC inhibit, H69AR growth 86K, Lung fibro prol)
COc1cc(OC)cc(-c2nc3cc(C)ccc3o2)c1	H69AR growth 86K 31
O=[N+]([O-])c1ccc(/C=N/Nc2nc(N3CCCC3)nc(N3CCCC3)n2)o1	HUVEC inhibit 6.8, H69AR growth 86K 26
CC(C)(C)NS(=O)(=O)c1ccc2nc(NC(=O)Cc3cccs3)sc2c1	H69AR growth 86K 27.6
O=S(=O)(CCc1nc2ccccc2o1)c1ccc2ccccc2c1	none
O=C(c1ccccc1)c1ccc2nc(N3CCN(C(=O)c4ccco4)CC3)c3nncn3c2c1	H69AR growth 86K 18
COc1ccccc1-n1nc(C(=O)Nc2ccc3c(c2)OCO3)c2ccccc2c1=O	none
COc1ccc(C2NCCc3c2[nH]c2ccccc32)cc1CSc1nc2ccccc2s1 (stereo not given)	bCat KO growth 1.4, HCT116 PTEN-null 1.3 (no result: HUVEC inhibit, H69AR growth 86K, Lung fibro prol)
CCN(CC(O)Cn1c2ccccc2c2ccccc21)S(=O)(=O)c1ccc(F)cc1 (stereo not given)	H69AR growth 86K 18
COc1cc(NC(=O)CSc2nc3ccccc3c(=O)n2C)ccc1NC(=O)c1ccco1	H69AR growth 86K 24
CN(c1ccccc1C(=O)Nc1ccc(S(=O)(=O)N2CCOCC2)cc1)S(=O)(=O)c1ccccc1	none (no result: HUVEC inhibit, H69AR growth 86K, Lung fibro prol)
COc1cc2nc(CN(C)Cc3nc4ccccc4c(=O)[nH]3)[nH]c(=O)c2cc1OC	none (no result: HUVEC inhibit, H69AR growth 86K, Lung fibro prol)
Cc1ccc(C(=O)O/N=C(\N)c2cccnc2)cc1[N+](=O)[O-]	none (no result: HUVEC inhibit, H69AR growth 86K, Lung fibro prol)
Cc1nc(NC(=O)CSc2nc3cccnc3n2Cc2ccccc2)sc1C	H69AR growth 86K 18
OCCN1CCN(C(c2cccs2)c2ccc3cccnc3c2O)CC1 (stereo not given)	none
COCCNC(=O)CSc1nc2ccc(N3CCOCC3)cc2c(=O)n1CCc1ccccc1	none
CCOc1ccc(NC(=O)C2=C(C)C(=O)OC23CCC(C)CC3)cc1 (stereo not given)	none
Cc1nn(C)cc1/C=C/C(=O)c1cccs1	H69AR growth 86K 38.9
O=C(NNC1=C(C(=O)C(F)(F)F)CCC1)c1cccc(Cl)c1	HUVEC inhibit 23, H69AR growth 86K 29
O=C(CN(c1cccc(C(F)(F)F)c1)S(=O)(=O)c1ccc(Cl)c([N+](=O)[O-])c1)NCc1ccccc1	none (no result: HUVEC inhibit, H69AR growth 86K, Lung fibro prol)
CCOC(=O)CNS(=O)(=O)c1cc(-c2nnc(Nc3ccc4c(c3)OCO4)c3ccccc23)ccc1C	bCat KO growth 3.6, HCT116 PTEN-null 3.5 (no result: HUVEC inhibit, H69AR growth 86K, Lung fibro prol)
COc1ccc(S(=O)(=O)CCC(=O)N(C)c2ccc(OC)cc2OC)cc1	bCat KO growth 0.5, HCT116 PTEN-null 0.4
CCCCCCCn1c(=N)n(CC(=O)c2ccco2)c2ccccc21	bCat KO growth 4.7, HCT116 PTEN-null 2.0, H69AR growth 86K 24
CC(=O)Nc1ccc(S(=O)(=O)N2CCN(c3nc(NC4CCCC4)c4ccccc4n3)CC2)cc1	HUVEC inhibit 10.6, bCat KO growth 1.5, HCT116 PTEN-null 1.5, H69AR growth 86K 1.4
